From ChEMBL document CHEMBL1138683 (J Med Chem, 2004)

Legend:
Rattus norvegicus [1] = test: Anticonvulsant activity administered orally to rat for protective index of subcutaneous metrazol test; type: functional
Mus musculus [2] = test: Anticonvulsant activity administered intra peritoneally to mouse for protective index of subcutaneous metrazol test; type: functional
[3] = Anti convulsant activity administered intra peritoneally to mouse for toxicity at 4 hr with dose of 100 mg/kg; 1/4= No of animals exhibiting toxicity /No of animals tested; type: organism-based; parameters: dose 100 mg/kg; settings: in vivo, ip
[4] = Anti convulsant activity administered intra peritoneally to mouse for toxicity at 4 hr with dose of 300 mg/kg; 0/2= No of animals exhibiting toxicity /No of animals tested; type: organism-based; parameters: dose 300 mg/kg; settings: in vivo, ip
[5] = Anti convulsant activity administered intra peritoneally to mouse for toxicity at 4 hr with dose of 30 mg/kg; 0/2= No of animals exhibiting toxicity /No of animals tested; type: organism-based; parameters: dose 30 mg/kg; settings: in vivo, ip
[6] = Anti convulsant activity administered intra peritoneally to mouse for toxicity at 0.5 hr with dose of 30 mg/kg; 0/4= No of animals exhibiting toxicity /No of animals tested; type: organism-based; parameters: dose 30 mg/kg; settings: in vivo, ip
[7] = Anti convulsant activity administered intra peritoneally to mouse for toxicity at 0.5 hr with dose of 100 mg/kg; 0/8= No of animals exhibiting toxicity /No of animals tested; type: organism-based; parameters: dose 100 mg/kg; settings: in vivo, ip
[8] = Anti convulsant activity administered intra peritoneally to mouse for toxicity at 0.5 hr with dose of 300 mg/kg; 4/4= No of animals exhibiting toxicity /No of animals tested; type: organism-based; parameters: dose 300 mg/kg; settings: in vivo, ip
Mus musculus [9] = test: Anti convulsant activity administered intra peritoneally to mouse at maximal electroshock test at 4 hr after the drug administered with dose of 30 mg/kg; 0/1= No of animals protected /No of animals tested; type: functional
Mus musculus [10] = test: Anti convulsant activity administered intra peritoneally to mouse at maximal electroshock test at 4 hr after the drug administered with dose of 100 mg/kg; 0/3= No of animals protected /No of animals tested; type: functional
Mus musculus [11] = test: Anti convulsant activity administered intra peritoneally to mouse at maximal electroshock test at 4 hr after the drug administered with dose of 300 mg/kg; 0/1= No of animals protected /No of animals tested; type: functional
Mus musculus [12] = test: Anti convulsant activity administered intra peritoneally to mouse at maximal electroshock test at 0.5 h after the drug administered with dose of 30 mg/kg; 0/1= No of animals protected /No of animals tested; type: functional
Mus musculus [13] = test: Anti convulsant activity administered intra peritoneally to mouse for subcutaneous metrazol test at 4 hr after the drug administered with dose of 30 mg/kg; 0/1= No of animals protected /No of animals tested; type: functional; settings: route intraperitoneal
Mus musculus [14] = test: Anti convulsant activity administered intra peritoneally to mouse at maximal electroshock test at 0.5 hr after the drug administered with dose of 100 mg/kg; 0/3= No of animals protected /No of animals tested; type: functional
Mus musculus [15] = test: Anti convulsant activity administered intra peritoneally to mouse at maximal electroshock test at 0.5 hr after the drug administered with dose of 300 mg/kg; 1/1= No of animals protected /No of animals tested; type: functional
Mus musculus [16] = test: Anti convulsant activity administered intra peritoneally to mouse for subcutaneous metrazol test at 4 hr after the drug administered with dose of 100 mg/kg; 0/1= No of animals protected /No of animals tested; type: functional
Rattus norvegicus [17] = test: Anticonvulsant activity after oral administration of 50 mg/kg dose after 30 min in rats; +means 25% of animal protected; type: functional, organism-based; parameters: dose 50 mg/kg
In short: (§1)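 Rats dosed orally with compound dissolved or suspended in 0.5% methylcellulose (0.04 mL per 10 g body weight). Anticonvulsant protection (MES or scMet) and toxicity scored at 15 min, 30 min, 1 h, 2 h and 4 h after dosing. Graded in steps of 25% of animals protected or showing toxicity.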

Rattus norvegicus [18] = test: Anticonvulsant activity after oral administration of 50 mg/kg dose after 2 hr in rats; ++ means 50% of animals protected; type: functional, organism-based; parameters: dose 50 mg/kg
In short: (§2)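 Oral dosing of rats at a single dose, compound dissolved or suspended in 0.5% methylcellulose. Protection in the MES or scMet test checked 15 min, 30 min, 1 h, 2 h and 4 h after dosing. Scored as 25/50/75/100% of animals protected (+ to ++++), – for none.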

Rattus norvegicus [19] = test: Anticonvulsant activity after oral administration of 50 mg/kg dose after 4 hr in rats; + means 25% of the animal protected; type: functional, organism-based; parameters: dose 50 mg/kg; in short: as §1
Rattus norvegicus [20] = test: Anticonvulsant activity after oral administration of 50 mg/kg dose after 30 min in rats; + means 25% of animals protected; type: functional, organism-based; parameters: dose 50 mg/kg; in short: as §2
Mus musculus [21] = test: Anti convulsant activity administered intra peritoneally to mouse for subcutaneous metrazol test at 4 hr with dose of 300 mg/kg; 0/1= No of animals protected /No of animals tested; type: functional
Mus musculus [22] = test: Anti convulsant activity administered intra peritoneally to mouse for subcutaneous metrazol test at 0.5 hr with dose of 30 mg/kg; 0/1= No of animals protected /No of animals tested; type: functional
Mus musculus [23] = test: Anti convulsant activity administered intra peritoneally to mouse for subcutaneous metrazol test at 0.5 hr with dose of 100 mg/kg; 0/1= No of animals protected /No of animals tested; type: functional
Mus musculus [24] = test: Anti convulsant activity administered intra peritoneally to mouse for subcutaneous metrazol test at 0.5 h with dose of 300 mg/kg; 0/1= No of animals protected /No of animals tested; type: functional
Rattus norvegicus [25] = test: Anticonvulsant activity after oral administration of 50 mg/kg dose after 1 hr in rats; +means25% of animals protected; type: functional, organism-based; parameters: dose 50 mg/kg; in short: as §2
[26] = Anti convulsant activity administered intra peritoneally to mouse for toxicity at 4 hr with dose of 100 mg/kg; 0/4= No of animals exhibiting toxicity /No of animals tested; type: organism-based; parameters: dose 100 mg/kg; settings: in vivo, ip
[27] = Anti convulsant activity administered intra peritoneally to mouse for toxicity at 0.5 hr with dose of 100 mg/kg; 1/8= No of animals exhibiting toxicity /No of animals tested; type: organism-based; parameters: dose 100 mg/kg; settings: in vivo, ip
Mus musculus [28] = test: Anti convulsant activity administered intra peritoneally to mouse at maximal electroshock test at 4 hr after the drug administered with dose of 300 mg/kg; 1/1= No of animals protected /No of animals tested; type: functional
Rattus norvegicus [29] = test: Anticonvulsant activity after oral administration of 50 mg/kg dose after 1 hr in rats;+means 25% of the animals protected; type: functional, organism-based; parameters: dose 50 mg/kg; in short: as §2
Rattus norvegicus [30] = test: Anticonvulsant activity after oral administration of 50 mg/kg dose after 2 hr in rats; +++ means 75% of the animal is protected; type: functional, organism-based; parameters: dose 50 mg/kg; in short: as §2
Rattus norvegicus [31] = test: Anticonvulsant activity after oral administration of 50 mg/kg dose after 30 min in rats; ++ means 50% of the animal protected; type: functional, organism-based; parameters: dose 50 mg/kg; in short: as §1
Rattus norvegicus [32] = test: Anticonvulsant activity after oral administration of 125 mg/kg dose after 30 min in rats;++ means 50% of the animals protected; type: functional, organism-based; parameters: dose 125 mg/kg; in short: as §2
[33] = Anti convulsant activity administered intra peritoneally to mouse for toxicity at 0.5 hr with dose of 300 mg/kg; 2/4= No of animals exhibiting toxicity /No of animals tested; type: organism-based; parameters: dose 300 mg/kg; settings: in vivo, ip
Mus musculus [34] = test: Anti convulsant activity administered intra peritoneally to mouse at maximal electroshock test at 0.5 h after the drug administered with dose of 300 mg/kg; 0/1= No of animals protected /No of animals tested; type: functional
Rattus norvegicus [35] = test: Anticonvulsant activity after oral administration of 100 mg/kg dose after 1 hr in rats; + means 25% of the animals protected; type: functional, organism-based; parameters: dose 100 mg/kg; in short: as §2
Rattus norvegicus [36] = test: Anticonvulsant activity administered orally to rat at subcutaneous metrazol test; type: functional
Mus musculus [37] = test: Anticonvulsant activity administered intra peritoneally to mouse at subcutaneous metrazol test; type: functional; settings: sc

SMILES | Toxicity [3] | Toxicity [4] | Toxicity [5] | Toxicity [6] | Activity (Mus musculus [9]) | Activity (Mus musculus [10]) | Activity (Mus musculus [11]) | Activity (Mus musculus [12]) | Activity (Mus musculus [13]) | Activity (Mus musculus [14]) | Activity (Mus musculus [15]) | Activity (Mus musculus [16]) | Activity (Mus musculus [21]) | Activity (Mus musculus [22]) | Activity (Mus musculus [23]) | Activity (Mus musculus [24]) | Toxicity [27] | also measured
CC1(C)C(C(N)=O)C1(C)C | – | – | – | – | – | – | – | – | – | – | – | – | – | – | – | – | – | Activity (Rattus norvegicus [1]): 7.3; Activity (Mus musculus [2]): 1.7
CC1(C)C(C(=O)NC2CC2)C1(C)C | 1 | 0 | 0 | 0 | 0 | 0 | 0 | 0 | 0 | 0 | 1 | 0 | 0 | 0 | 0 | 0 | – | Toxicity [7]: 0; Toxicity [8]: 4; Activity (Rattus norvegicus [17]): 25% of animal protected; Activity (Rattus norvegicus [18]): 25% of animal protected; Activity (Rattus norvegicus [19]): 25% of animal protected; Activity (Rattus norvegicus [20]): 25% of animal protected; Activity (Rattus norvegicus [25]): 25% of animal protected
CN(C)C(=O)NC(=O)C1C(C)(C)C1(C)C | – | 0 | 0 | 0 | 0 | 0 | – | – | 0 | 0 | 1 | 0 | 0 | 0 | 0 | 0 | 1 | Toxicity [26]: 0; Activity (Mus musculus [28]): 1; Activity (Rattus norvegicus [29]): 25% of the animals protected; Activity (Rattus norvegicus [30]): 25% of the animals protected; Activity (Rattus norvegicus [31]): 25% of the animals protected; Activity (Rattus norvegicus [32]): 25% of the animals protected
CN(CCO)C(=O)C1C(C)(C)C1(C)C | 1 | 0 | 0 | 0 | 0 | 0 | 0 | 0 | 0 | 0 | – | 0 | 0 | 0 | 0 | 0 | 1 | Toxicity [33]: 2; Activity (Mus musculus [34]): 0; Activity (Rattus norvegicus [35]): 25% of the animals protected
CCCC(CCC)C(=O)O [VALPROIC ACID] | – | – | – | – | – | – | – | – | – | – | – | – | – | – | – | – | – | ED50 (Rattus norvegicus [36]): 646 mg/kg; ED50 (Mus musculus [37]): 220 mg/kg
